For experiment [1], the system named is Mus musculus. Description: Inhibition of AChE in C57B1/6J mouse brain membrane at 16 mg/kg, ip after 4 hrs by competitive activity-based protein profiling-MudPIT method. Set-up: dose 16 mg/kg. Type of experiment: functional, organism-based. The gist of the method:
(§1)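 Mice were dosed 16 mg kg^-1 i.p. or vehicle and killed at 4 h. Brain membrane proteomes were labelled with FP-biotin, avidin-enriched, trypsin-digested on bead, analysed by multidimensional LC-MS and identified by SEQUEST.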

The test system of experiment [2] is Mus musculus. Description: Inhibition of FAAH in C57B1/6J mouse brain membrane assessed as elevated level of anandamide at 10 mg/kg, ip by competitive activity-based protein profiling method. Type of experiment: functional, organism-based. More on the design: dose 10 mg/kg.
Experiment [3] concerns Mus musculus. The experiment can be described thus: Inhibition of TPP2 in C57B1/6J mouse brain membrane at 16 mg/kg, ip after 4 hrs by competitive activity-based protein profiling-MudPIT method. Type of experiment: functional, organism-based. Set-up: dose 16 mg/kg. The gist of the method: (§2)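 After i.p. dosing in 4:1 PEG300:Tween80, male C57Bl/6J mice were killed at 4 h. Brain membrane proteomes from treated and vehicle mice were labelled with FP-biotin. Labelled proteins were enriched on avidin, digested on-bead with trypsin and analysed by multidimensional LC-MS. Proteins were identified by SEQUEST, and dosed samples were compared with vehicle.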

Experiment [4] concerns Mus musculus. The experiment can be described thus: Inhibition of AADACL1 in C57B1/6J mouse brain membrane at 16 mg/kg, ip after 4 hrs by competitive activity-based protein profiling-MudPIT method. Type of experiment: functional, organism-based. More on the design: dose 16 mg/kg. The gist of the method: as §1
The subject of experiment [5] is Mus musculus. The experiment can be described thus: Inhibition of LPL1 in C57B1/6J mouse brain membrane at 16 mg/kg, ip after 4 hrs by competitive activity-based protein profiling-MudPIT method. The experiment is classed as functional, organism-based. More on the design: dose 16 mg/kg. Put shortly:
as §2

For experiment [6], the system named is Mus musculus. Description: Inhibition of FAAH in orally dosed C57B1/6J mouse brain membrane after 4 hrs. The experiment is classed as functional, organism-based. Put shortly: (§3)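 Oral dosing used male C57Bl/6J mice (6-8 weeks) given inhibitor in PEG300 vehicle at 4 ul g^-1, handled as for i.p. dosing. Brains were taken 4 h later for analysis of brain membrane hydrolase activity.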

Experiment [7] has as its system Mus musculus. Description: Inhibition of PAFAH-1Bg in C57B1/6J mouse brain membrane at 16 mg/kg, ip after 4 hrs by competitive activity-based protein profiling-MudPIT method. More on the design: dose 16 mg/kg. The experiment is classed as functional, organism-based. The gist of the method: as §2
Experiment [8] has as its system Mus musculus. The experiment can be described thus: Inhibition of GPID in C57B1/6J mouse brain membrane at 16 mg/kg, ip after 4 hrs by competitive activity-based protein profiling-MudPIT method. Type of experiment: functional, organism-based. Set-up: dose 16 mg/kg. The gist of the method:
as §2

Experiment [9] relates to Mus musculus. The experiment can be described thus: Inhibition of ABHD3 in C57B1/6J mouse brain membrane at 16 mg/kg, ip after 4 hrs by competitive activity-based protein profiling-MudPIT method. Type of experiment: functional, organism-based. More on the design: dose 16 mg/kg. Put shortly:
as §1

Experiment [10] has as its system Mus musculus. Description: Inhibition of BAT5 in C57B1/6J mouse brain membrane at 16 mg/kg, ip after 4 hrs by competitive activity-based protein profiling-MudPIT method. The experiment is classed as functional, organism-based. More on the design: dose 16 mg/kg. The gist of the method:
as §1

In experiment [11] the test system is Mus musculus. Description: Change in 2-AG levels in intraperitoneally dosed C57B1/6J mouse brain by LC-MS. The experiment is classed as functional, organism-based. Put shortly: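 Male C57Bl/6J mice given 4, 8, 16 or 40 mg kg^-1 i.p. in 4:1 PEG300:Tween80 at 4 μl g^-1, or vehicle, and killed after 4 h. Whole-brain lipids were quantified by LC-MS.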
Experiment [12] concerns the target T1, Monoglyceride lipase (Mus musculus) (UniProt O35678).
T1 sequence (whole entry): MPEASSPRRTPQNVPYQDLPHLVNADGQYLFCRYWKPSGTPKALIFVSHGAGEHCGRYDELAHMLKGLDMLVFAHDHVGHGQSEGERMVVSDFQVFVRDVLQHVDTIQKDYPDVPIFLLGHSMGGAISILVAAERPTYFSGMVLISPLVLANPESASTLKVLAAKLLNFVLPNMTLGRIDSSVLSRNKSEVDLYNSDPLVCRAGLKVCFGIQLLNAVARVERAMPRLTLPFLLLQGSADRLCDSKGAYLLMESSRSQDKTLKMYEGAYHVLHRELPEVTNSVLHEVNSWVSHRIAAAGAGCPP
The following applies: C57B1/6J, Brain, Membrane, 50 nM.

In experiment [13] the test system is Mus musculus. The experiment can be described thus: Antinociceptive activity against formalin-induced pain in C57B1/6J mouse assessed as paw lifting or licking during early phase (0 to 10 mins) at 40 m/kg, po administered 2 hrs before formalin challenge. The experiment is classed as functional, organism-based.
Experiment [14] has as its system Mus musculus. Description: Inhibition of MAGL in C57B1/6J mouse brain membrane at 4 mg/kg, ip after 4 hrs by competitive activity-based protein profiling method relative to control. The experiment is classed as functional. Conditions: route intraperitoneal. Put shortly: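 Male C57Bl/6J mice (6-8 weeks, 20-26 g) dosed i.p. in 4:1 v/v PEG300:Tween80 vehicle at 4 ul g^-1; killed 4 h post-dose. Brain membrane proteomes were then labelled with FP-rhodamine (2 μM, 30 min, room temperature), resolved by SDS-PAGE and scanned in-gel for fluorescence. MAGL signal was compared with vehicle-treated controls.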

The test system of experiment [15] is Mus musculus. Description: Inhibition of MAGL in C57B1/6J mouse brain membrane assessed as increase in 2-AG level at 16 mg/kg, ip upto 24 hrs by competitive activity-based protein profiling method relative to control. Type of experiment: functional. The following applies: route intraperitoneal. The gist of the method: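 Male C57Bl/6J mice dosed i.p. in 4:1 v/v PEG300:Tween80, with vehicle controls; killed at set times (0.5-24 h, or 4 h). Brain membrane 2-AG hydrolysis measured by LC-MS substrate assay, and brain 2-AG measured by lipid LC-MS, relative to vehicle.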

In experiment [16] the test system is Mus musculus. The experiment can be described thus: Inhibition of MAGL in C57B1/6 mouse nucleus accumbens assessed as increase in interstitial level of 2-AG at 10 mg/kg, ip by following neuronal depolarization by microdialysis. The experiment is classed as functional, organism-based. Set-up: dose 10 mg/kg. The gist of the method:
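Male C57Bl/6 mice received 10 mg kg^-1 i.p. 1 h before neuronal depolarization. 2-AG and AEA were sampled by in vivo microdialysis from the nucleus accumbens.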

The subject of experiment [17] is Mus musculus. Description: Inhibition of NTE in C57B1/6J mouse brain membrane at 16 mg/kg, ip after 4 hrs by competitive activity-based protein profiling-MudPIT method. The experiment is classed as functional, organism-based. Set-up: dose 16 mg/kg. Put shortly: as §2
Experiment [18] concerns Mus musculus. Description: Inhibition of ABHD12 in C57B1/6J mouse brain membrane at 16 mg/kg, ip after 4 hrs by competitive activity-based protein profiling-MudPIT method. Type of experiment: functional, organism-based. More on the design: dose 16 mg/kg. The gist of the method: as §1
For experiment [19], the system named is Mus musculus. The experiment can be described thus: Inhibition of 2210412D01 gene in C57B1/6J mouse brain membrane at 16 mg/kg, ip after 4 hrs by competitive activity-based protein profiling-MudPIT method. The experiment is classed as functional, organism-based. Set-up: dose 16 mg/kg. Put shortly:
as §1

For experiment [20], the system named is Mus musculus. The experiment can be described thus: Inhibition of MAGL in orally dosed C57B1/6J mouse brain membrane after 4 hrs. The experiment is classed as functional, organism-based. The gist of the method:
as §3

In experiment [21] the test system is Mus musculus. Description: Inhibition of MAGL in C57B1/6J mouse brain membrane at 16 mg/kg, ip after 4 hrs by competitive activity-based protein profiling-MudPIT method. More on the design: dose 16 mg/kg. The experiment is classed as functional, organism-based. Put shortly:
as §2

Experiment [22] has as its system Mus musculus. Description: Inhibition of ACOT2 in C57B1/6J mouse brain membrane at 16 mg/kg, ip after 4 hrs by competitive activity-based protein profiling-MudPIT method. Type of experiment: functional, organism-based. More on the design: dose 16 mg/kg. Put shortly:
as §1

Experiment [23] deals with Mus musculus. The experiment can be described thus: Inhibition of ABHD11 in C57B1/6J mouse brain membrane at 16 mg/kg, ip after 4 hrs by competitive activity-based protein profiling-MudPIT method. The experiment is classed as functional, organism-based. More on the design: dose 16 mg/kg. The gist of the method: as §1
The subject of experiment [24] is Mus musculus. Description: Induction of hypothermia in C57B1/6J mouse at 16 mg/kg, ip. Type of experiment: functional, organism-based. More on the design: dose 16 mg/kg. Put shortly: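 Male C57Bl/6J mice, 6-8 weeks, 20-26 g, given 16 mg kg^-1 i.p. in 4:1 v/v PEG300:Tween80 at 4 μl g^-1; vehicle controls received PEG300:Tween80 alone. Cannabinoid effects were scored in the tetrad test.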

Active and inactive are the calls of the source. The rule behind the calls is not given here.

As a reminder, the inhibition in vivo is the relative decrease from the control value, in per cent.

Regarding `O=C(Oc1ccc([N+](=O)[O-])cc1)N1CCC(C(O)(c2ccc3c(c2)OCO3)c2ccc3c(c2)OCO3)CC1`, the inhibition result with Mus musculus [1], in the experiment on Mus musculus [3], in the experiment with Mus musculus [4], with Mus musculus [5], in the experiment with Mus musculus [7] and with Mus musculus [8] was “inactive” throughout. Further, the inhibition result with Mus musculus [9], in the experiment on Mus musculus [10], in the experiment with Mus musculus [17], in the experiment with Mus musculus [18], in the experiment on Mus musculus [19] and in the experiment with Mus musculus [22] was “inactive” in each case. In the experiment on Mus musculus [23], the inhibition result was “inactive”. For the same molecule, the inhibition entry (with Mus musculus [2]; in the experiment on Mus musculus [6]; in experiment [12]; with Mus musculus [16]; in the experiment with Mus musculus [20]; with Mus musculus [21]) was “Active” throughout. The result with Mus musculus [11] was inactive. For the same molecule, the outcome in the experiment on Mus musculus [13] and in the experiment with Mus musculus [24] was Active. Besides, the “fold change (FC)” value in the experiment with Mus musculus [14] came to 5. Further, the inhibition in vivo at 16 mg/kg with Mus musculus [15] was above 80%.
